Laboratory results taken from ChEMBL document CHEMBL5661974, “Pharmacologic characterization of a potent inhibitor of class I phosphatidylinositide 3-kinases” (Cancer Res, 2007).
Activity calls are given as the source filed them. The calls are words filed in the database; no cut-off is given here.

Tests used:
U-87 MG [1] = settings: Homo sapiens, time 24.0 hrs
[2] = Half life in BALB/C mouse liver at 2.5 mg/kg, iv by LC-MS/MS analysis; assay type: ADME, organism-based
Summary of the method: (§1)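 Female BALB/c mice, 6–8 weeks old, given 2.5 mg/kg i.v. in 10% DMSO, 0.5% Tween 20 in saline. Plasma came from serial bleeds; tissues were homogenized in 2 or 3 volumes PBS. Samples were methanol-precipitated with an analogue internal standard, then LC-MS/MS by multiple reaction monitoring against an 8-point external calibration of 2–20,000 nmol/L. Parameters came from WinNonlin noncompartmental analysis, model 201 for plasma and model 200 for tissues.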

U-87 MG [3] = settings: Homo sapiens, time 24.0 hrs; remark: listed apart in the source
PC-3 [4] = experiment: Antitumor activity against PTEN null human PC-3 cells xenografted male Ncr model assessed as body weight loss at 30 mg/kg, ip administered once a daily for 14 days relative to control; settings: time 14 day
HCT-116 [5] = experiment: Antitumor activity against PIK3CA mutant human HCT-116 cells xenografted female Ncr model assessed as T/C at 30 mg/kg, ip administered once a daily for 21 days relative to control; assay type: functional; settings: time 21 day
OVCAR-3 [6] = experiment: Antitumor activity against human OVCAR-3 cells xenografted female Ncr model assessed as T/C at 15 mg/kg, ip administered daily for 15 days relative to control; assay type: functional; settings: time 15 day
OVCAR-3 [7] = experiment: Antitumor activity against human OVCAR-3 cells xenografted female Ncr model assessed as T/C at 30 mg/kg, ip administered daily for 15 days relative to control; assay type: functional; settings: time 15 day
HCT-116 [8] = experiment: Antitumor activity against PIK3CA mutant human HCT-116 cells xenografted female Ncr model assessed as T/C at 30 mg/kg, ip administered twice a daily for 21 days relative to control; assay type: functional; settings: time 21 day
PC-3 [9] = experiment: Antiproliferative activity against human PC-3 cells harboring PTEN deletion assessed as cell growth inhibition incubated for 96 hrs by SRB assay; assay type: functional
[10] = AUClast in BALB/C mouse plasma at 2.5 mg/kg, iv by LC-MS/MS analysis; assay type: ADME, organism-based
Summary of the method: as §1

[11] = Half life in BALB/C mouse plasma at 2.5 mg/kg, iv by LC-MS/MS analysis; assay type: ADME, organism-based
Summary of the method: as §1

HCT-116 [12] = experiment: Antitumor activity against PIK3CA mutant human HCT-116 cells xenografted female Ncr model assessed as T/C at 30 mg/kg, ip administered once a daily for 14 days relative to control; assay type: functional; settings: time 14 day
IGROV-1 = experiment: Antiproliferative activity against human IGROV-1 cells harboring PI3KCA/PTEN mutant assessed as cell growth inhibition incubated for 96 hrs by SRB assay; assay type: functional
MDA-MB-435 = experiment: Antitumor activity against ERB-B2 overexpressing human MDA-MB-435 cells xenografted female Ncr model assessed as T/C at 30 mg/kg, ip administered once a daily for 14 days relative to control; assay type: functional; settings: time 14 day
[13] = Tmax in BALB/C mouse spleen at 2.5 mg/kg, iv by LC-MS/MS analysis; assay type: ADME, organism-based
Summary of the method: as §1

## Oc1cccc(-c2nc(N3CCOCC3)c3oc4ncccc4c3n2)c1 [PI-103]
U-87 MG [1]
  inhibition: Active
[2]
  half-life: 252 min
U-87 MG [3]
  inhibition: Active
PC-3 [4]
  Body weight loss: <15%
HCT-116 [5]
  T/C: 98.6%
OVCAR-3 [6]
  T/C: 61%
OVCAR-3 [7]
  T/C: 62%
HCT-116 [8]
  T/C: 48%
PC-3 [9]
  GI50: 100 nM
[10]
  AUC(0-t): 0.624 µM·h
[11]
  half-life: 42 min
HCT-116 [12]
  T/C: 68%
IGROV-1
  GI50: 60 nM
MDA-MB-435
  T/C: 85%
[13]
  Tmax: 4.98 min
